Published values collected from several papers.
Target: Insulin-like growth factor 1 receptor (IGF1R, Homo sapiens, UniProt P08069)

C[C@H]1CC[C@H](n2c3cnccc3c3cnc(Nc4ccc5c(n4)CCN(C(=O)CO)C5)nc32)CC1 — remaining binding (binding; 1 µM): 100%
C=CC(=O)N1CCC([C@@H]2CCNc3c(C(N)=O)c(-c4ccc(Oc5ccccc5)cc4)nn32)CC1 — inhibition (cell-free assay; 1 µM): 14%
C1=C/COCc2cc(ccc2OCCN2CCCC2)Nc2nccc(n2)-c2cccc(c2)COC/1 — remaining binding (binding; 0.1 µM): 83%
C#Cc1cnc(Nc2ccnc(CO)c2)nc1Nc1ccccc1S(C)(=O)=NC#N (stereo not drawn) — remaining signal (cell-free assay; 1 µM): 36%
CC#CC(=O)N1CCC[C@H]1c1nc(-c2ccc(C(=O)Nc3ccccn3)cc2)c2c(N)nccn12 — inhibition (enzyme activity; inhibitor; 1 µM): 3%
CCCCC(=O)Nc1ccc(-c2ccc3ncn(CCC)c(=O)c3c2)cn1 — remaining binding (binding; competition with immobilised ligand; 0.5 µM): 98%
N#Cc1ccc(NC(=O)Nc2ccccc2)cc1 — remaining binding (cell-free assay; competition with immobilised ligand; 25 µM): 100%
COc1ccc2oc(-c3ccc4nc(N)oc4c3)c/c(=N\c3ccccc3NC(=O)CCN)c2c1 — remaining binding (binding; 1 µM): 93%
CN1CCN(C(=O)c2ccc(NC(=O)Nc3ccc(N(C)c4ccnc(Nc5ccc(CS(C)(=O)=O)cc5)n4)cc3)cc2)CC1 — remaining binding (binding; 1 µM): 100%
